Screening data (PubChem)
KCNK9 block = inhibitors of human KCNK9 two-pore domain potassium channel; Q9NPC2; HEK293 KCNK9, FluxOR thallium flux fluorescence; stronger effect = lower value; B-score at 10 µM; 310,000 tested, 1.2% active; AID 488922;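 active = ratio B-score over 3 SD below the library mean, with starting fluorescence within 5 SD of its mean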;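 also: negative B-score means less thallium flux so channel inhibition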
KCNQ1 act = potentiates or activates the human KCNQ1 potassium channel; P51787; B-score at 10 µM; CHO-K1 KCNQ1, thallium flux FluxOR fluorescence; stronger effect = higher value; 310,000 tested, 0.35% active;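 active = fluorescence ratio B-score, a plate-corrected score, at least three library SD, with initial intensity B-score within 5 SD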
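Doses: Single concentration per compound, DMSO matched to controls | Test system: KCNQ1-transfected CHO-K1 cells | Timing: 90 min dye loading and 20 min compound exposure, both at room temperature | Measured by: Kinetic FluxOR thallium fluorescence, 10-s 1-Hz baseline, 110-s post-stimulus read | Medium: Assay buffer with matched DMSO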
KCNQ1 block = human KCNQ1 channel inhibition; 310,000 tested, 1.3% active; AID 2642; CHO-K1 KCNQ1, FluxOR thallium flux fluorescence; stronger effect = higher value; B-score at 10 µM;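 active = compounds whose thallium flux B-score, printed positive for inhibition, exceeds three library SD while starting fluorescence stays within three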;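 also: channel opened by potassium depolarization with thallium stimulus after 20 min compound exposure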
KCC2 mod = modulators of human KCC2 chloride dependent transport; Q9H2X9; AID 1456; KCC2 cells, thallium flux FluoZin-2 fluorescence; 190,000 tested, 2.2% active; B-score of Tl+ flux slope (higher = more flux/activation; lower = inhibition) at 10 µM;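 active = thallium flux slope and its plate-corrected score both differing from the plate sample mean at a set confidence after two filtering rounds, in either direction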;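 also: slope of fluorescence scaled to starting intensity during 10 to 20 s after thallium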
KCNK3 inh = human KCNK3 channel inhibition, primary screen | O14649 | CHO-KCNK3 thallium flux, FluxOR fluorescence; stronger effect = lower value | B-score at 10 µM | 340,000 tested, 0.84% active;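 active = B-score under library mean minus 4 SD, starting fluorescence ratio at most library mean plus 5 SD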;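 also: more negative B-score means stronger inhibition of thallium flux through KCNK3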
Target sequence (O14649 whole entry, looked up): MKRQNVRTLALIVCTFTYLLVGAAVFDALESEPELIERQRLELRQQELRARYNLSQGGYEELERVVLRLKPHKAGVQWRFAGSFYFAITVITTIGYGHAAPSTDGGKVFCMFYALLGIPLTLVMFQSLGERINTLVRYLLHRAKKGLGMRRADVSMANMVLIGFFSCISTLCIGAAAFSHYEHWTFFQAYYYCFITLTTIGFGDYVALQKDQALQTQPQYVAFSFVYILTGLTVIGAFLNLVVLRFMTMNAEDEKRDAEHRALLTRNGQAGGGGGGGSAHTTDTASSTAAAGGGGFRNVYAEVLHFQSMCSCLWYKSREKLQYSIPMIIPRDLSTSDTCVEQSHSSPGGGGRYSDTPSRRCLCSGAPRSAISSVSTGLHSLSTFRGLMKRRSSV
hERG rescue = shields human hERG channel from block by proarrhythmic agents; CHO-hERG, FluxOR thallium flux, dofetilide IC70 present; activation (rescue from dofetilide block), less the hit threshold, % at 10 µM; Q12809; 310,000 tested, 0.51% active;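 active = activation above the mean of controls blocked by dofetilide plus 5 SD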;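 also: thallium influx through hERG after potassium depolarization seen as dye fluorescence rise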
KCNK9 inh conf = confirmation of human KCNK9 potassium channel inhibitors; shares compounds with KCNK9 block; HEK293 KCNK9 cells, FluxOR thallium flux fluorescence; inhibition, % at 10 µM; 4,900 tested, 43% active; AID 492992;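 active = thallium signal inhibited by more than 5 SD of the compound-free buffer control wells, on both duplicate plates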;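 also: 0% = assay buffer control wells without compound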
Kir2-1 spec = mouse Kir2.1 off-target activity of KCNK9 modulators; AID 492993; 4,900 tested, 4% active; inhibition, % at 10 µM; shares compounds with KCNK9 block; Kir2.1 cells, FluxOR thallium flux fluorescence;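 active = thallium signal drop more than 5 SD beyond the mean of the no-compound control wells, seen in both duplicate plates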;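 also: signal is fluorescence rise after thallium addition divided by baseline fluorescence; plate controls were assay buffer only for no effect and full block by chlorpromazine control for full effect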
HEK293 Tl ctr = second check of KCNK9 modulator effects in non-induced HEK293 cells. shares compounds with KCNK9 block. FluxOR thallium flux. inhibition, % at 10 µM. 4,900 tested, 40% active. AID 492997;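 active = thallium signal drop beyond 5 SD of the untreated control mean, on both duplicate plates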;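 also: plate controls were buffer only IC0 wells for no effect and SID17386958 at its maximal inhibitory level for full effect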
Starred values were filed as active, the others as inactive; i = inactive; . = not tested or not shown. This is a sample that favours compounds with a hit; in the whole collection about 4.1% have one here.

SMILES	KCNK9 block	KCNQ1 act	KCNQ1 block	KCC2 mod	KCNK3 inh	hERG rescue	KCNK9 inh conf	Kir2-1 spec	HEK293 Tl ctr
CCc1cc(C(=O)N2CCCC(N3CCN(c4cccc(C(F)(F)F)c4)CC3)C2)n(C)n1 (centres undefined)	i	i	i	.	i	-9.3	i	i	i
CC1SCC(NC(=O)c2ccc(Cl)cc2)CS1 (centres undefined)	-14.1*	i	i	-0.768	i	-8.7	i	i	24.0%*
Cc1ccc(C(=O)N2N=C3c4ccccc4S(=O)(=O)N3[C@H]2N(C)C)cc1	i	i	i	-0.575	i	-6.8	.	.	.
COc1ccc(OC)c(S(=O)(=O)N2CCN(c3ccccc3)CC2)c1	i	i	i	.	i	-10.7	.	.	.
Cc1nc2c(C#N)cnn2c2c1CCNN2C	i	i	i	0.0227	i	-3.8	.	.	.
CCCNC(=O)OC[C@H]1O[C@H](CCO/N=C/[C@@H](OC)[C@H](C)/C=C/CC(=O)OC)C=C[C@@H]1Oc1ccc(OC)cc1	i	i	i	-1.63	.	-3.7	i	i	i
COc1ccc(-n2c(CCc3ccccc3)nnc2SCC(=O)c2ccccc2)cc1	i	i	i	0.03	i	-2.4	i	i	i
CC1CC(C)CN(S(=O)(=O)c2ccc(Oc3ccc([N+](=O)[O-])cc3)cc2)C1 (centres undefined)	i	i	i	0.718	i	-8.5	i	i	i
O=C(N/N=C/c1ccc(Br)s1)c1ccncc1	i	i	i	0.651	i	-15.7	.	.	.
Cc1cccc(-n2c(SCC(N)=O)nc3c(c2=O)C2(CCCC2)Cc2ccccc2-3)c1	-9.04*	i	i	-0.144	i	-6.3	53.0%*	i	35.0%*
Cc1cc(OCCn2nc(C(=O)O)c3ccccc3c2=O)ccc1C(C)C	i	i	i	.	i	-9.3	i	i	i
O=C(O)c1ccc(CSc2nc3ccccc3c(=O)n2-c2ccccc2)cc1	i	i	i	.	i	-4.3	.	.	.
COc1ccc(Br)cc1C(=O)Nc1cccc(NC(=O)c2ccco2)c1	-17.6*	i	i	-1.48	i	-21.0	59.0%*	i	i
COCCNC(=O)C(c1cccc(OC)c1)N(Cc1cccs1)C(=O)Cn1nnc2ccccc21 (centres undefined)	i	i	i	-0.619	i	-8.3	.	.	.
O=C(O)CSc1nnc(CSc2nc3ccccc3s2)n1-c1ccccc1	i	i	i	0.0191	i	-9.8	.	.	.
COc1ccc(/C=N/N(c2ccccc2)c2ccccc2)cc1O	i	i	8*	.	i	-10.9	i	i	i
COc1ccc(NC2CCCN(C(=O)c3ccc(OC)o3)C2)cc1 (centres undefined)	i	i	i	.	i	-10.5	i	i	i
O=C(c1ccccc1)c1ccc(OCCOCCN2CCN(Cc3ccccc3)CC2)cc1	i	i	i	-1.26	i	-24.6	i	i	i
CCn1c(-c2cc(-c3ccc(C)c(C)c3)nc3ccccc23)n[nH]c1=S	i	i	i	1.31	.	1.2	.	.	.
CC(=O)NC(CCS(C)(=O)=O)C(=O)Nc1cc(Cl)ccc1Cl (centres undefined)	i	i	i	-0.369	i	-10.8	.	.	.
Cn1c2ccccc2c(=O)c2ccc(-c3ccc4c(c3)OCO4)cc21	-8.9*	i	i	.	i	-17.1	64.5%*	i	i
Cc1nc(-c2nc(CC(=O)NNC(=O)c3ccc(Cl)cc3)cs2)cs1	i	i	i	0.659	i	-6.3	.	.	.
COC(=O)[C@@]1(Cc2ccccc2)[C@H]2C(=O)N(Cc3ccccc3)C(=O)[C@H]2[C@H]2CN=C(SCC3CC3)N21	.	.	.	.	i	.	.	.	.
CC(C)(C)C(=O)Nc1ccccc1C(=O)OCC(=O)c1ccc2c(c1)OCCO2	-18.4*	i	i	-0.188	i	-0.7	62.0%*	i	32.0%*
O=C(Nc1ccc2c(c1)OCO2)Nc1ccc2c(c1)OCO2	i	i	i	-0.0415	i	-7.2	.	.	.
SMILES	KCNK9 block	KCNQ1 act	KCNQ1 block	KCC2 mod	KCNK3 inh	hERG rescue	KCNK9 inh conf	Kir2-1 spec	HEK293 Tl ctr
Cc1cc(C)c(C)c(S(=O)(=O)N2CCN(c3ccccn3)CC2)c1C	i	i	i	.	i	-9.0	.	.	.
CCc1ccc(NSc2ccccc2[N+](=O)[O-])cc1	-8.84*	i	i	.	i	-7.5	42.0%*	i	28.0%*
C=CCSc1nc2sc3c(c2c(=O)n1CC)CCc1ccccc1-3	i	i	i	.	i	0.2	i	i	i
N=c1n(Cc2ccccc2)c2ccccc2n1CC(O)COc1ccccc1 (centres undefined)	i	i	i	0.0781	i	-22.9	.	.	.
Cc1c(N2C(=O)/C(=C\c3cccc4ccccc34)SC2=S)c(=O)n(-c2ccccc2)n1C	i	i	i	.	-9.4*	-6.0	i	i	i
COc1ccc(OC)c(NC(=O)CSCc2cnn(-c3ccccc3)c2-n2cccc2)c1	i	i	i	-0.333	i	-10.9	i	i	29.0%*
CCC(C)(C)n1nnnc1CN(Cc1ccco1)Cc1cc2cc3c(cc2[nH]c1=O)OCO3	i	i	i	-0.261	i	-6.4	.	.	.
O=C(CN1C(=O)C(=O)N(C2CCCC2)C1=O)Nc1ccc(Cl)cc1C(F)(F)F	.	.	.	.	i	.	.	.	.
COc1cc(C)ccc1OCCCCOc1ccccc1C(C)=O	i	i	i	-1.17	i	-17.4	i	i	i
CN(C)S(=O)(=O)c1cccc(NC(=O)Cc2ccc(Cl)cc2)c1	i	i	i	-1.73	i	-0.9	.	.	.
COC(=O)C(NC(=O)c1ccc(Cl)cc1)(Nc1nc(C)cs1)C(F)(F)F (centres undefined)	i	i	i	0.372	i	-12.7	.	.	.
Cc1ccc(-n2ncc(C(=O)NC3CC3)c2C2CCN(C(=O)OC(C)(C)C)CC2)cc1	i	i	i	.	i	-12.8	.	.	.
CNC[C@H](Cc1ccccc1)NC[C@@H](Cc1cccc2ccccc12)NCCc1ccc(C)cc1	-9.51*	i	11*	.	i	-28.0	70.0%*	76.0%*	57.5%*
Fc1cccc(-c2cc3nc4c(c(N5CCC6(CC5)OCCO6)n3n2)CCCC4)c1	-8.41*	i	i	-1.24	i	-0.6	i	i	i
